In ChEMBL document CHEMBL1129929, “Analogues of methotrexate in rheumatoid arthritis. 1. Effects of 10-deazaaminopterin analogues on type II collagen-induced arthritis in mice” (J Med Chem, 1997):
Each block holds one compound with its values, some of them ahead of it.

How the values were obtained:
Mus musculus [1] = test: Incidence of disease(mouse type II collagen arthritis) was scored as the percentage of animals within each experimental group that exhibited joint or limb inflammation on day 30 at intraperitoneal of dose 12 mg/kg (1 animal died); type: functional
Summary of the method: (§1)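 DBA/1 mice immunised with bovine type II collagen, booster at day 21 (modified Courtenay model). Compound given intraperitoneally from 2 days before the first collagen challenge, then every 2 days. Incidence is the percentage of animals per group showing joint or limb inflammation, scored visually on days 23, 30, 37 and 44.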

Mus musculus [2] = test: Tested for antiinflammatory activity on mouse type II collagen arthritis as Paw swelling* of all animals in each group on day 44 at intraperitoneal dose of 12 mg/kg; d means 3 animals died; type: functional, organism-based; parameters: dose 12 mg/kg
Summary of the method: (§2)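 DBA/1 mice immunized with bovine type II collagen (Courtenay method, modified), antigen booster at day 21. Compounds given ip from 2 days before the first collagen challenge, then every 2 days. Hind paw dimensions (mm) measured for both limbs of all animals, expressed as mean ± SD. Eight mice per dose; untreated controls pooled from four experiments (48 animals).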

Mus musculus [3] = test: Incidence of disease(mouse type II collagen arthritis) was scored as the percentage of animals within each experimental group that exhibited joint or limb inflammation on day 23 at intraperitoneal dose of 12 mg/kg (1 animal died); type: functional; summary of the method: as §1
Mus musculus [4] = test: Incidence of disease(mouse type II collagen arthritis) was scored as the percentage of animals within each experimental group that exhibited joint or limb inflammation on day 44 at intraperitoneal of dose 12 mg/kg; d means 3 animals died; type: functional, organism-based; parameters: dose 12 mg/kg; conditions: at 12 mg/kg
Summary of the method: (§3)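 DBA/1 mice were immunized with bovine type II collagen (modified Courtenay method), with a collagen booster on day 21. Compounds were given ip starting 2 days before the first collagen challenge and every 2 days thereafter. Incidence was the percentage of animals per group with joint or limb inflammation, scored on days 23, 30, 37 and 44.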

Mus musculus [5] = test: Tested for antiinflammatory activity on mouse type II collagen arthritis as Paw swelling* of all animals in each group on day 37 at intraperitoneal dose of 12 mg/kg; type: functional; summary of the method: as §2
Mus musculus [6] = test: Tested for antiinflammatory activity on mouse type II collagen arthritis as Paw swelling* of all animals in each group on day 23 at intraperitoneal dose of 12 mg/kg; type: functional; summary of the method: as §2
Mus musculus [7] = test: Tested for antiinflammatory activity on mouse type II collagen arthritis as Paw swelling* of all animals in each group on day 30 at intraperitoneal dose of 12 mg/kg; type: functional; summary of the method: as §2
Mus musculus [8] = test: Incidence of disease(mouse type II collagen arthritis) was scored as the percentage of animals within each experimental group that exhibited joint or limb inflammation on day 37 at intraperitoneal of dose 12 mg/kg (1 animal died); type: functional; summary of the method: as §1
[9] = Concentration required to inhibit the growth of chang liver cells; type: functional; conditions: Homo sapiens
Mus musculus [10] = test: Tested for antiinflammatory activity on mouse type II collagen arthritis as Paw swelling* of all animals in each group on day 30 at intraperitoneal dose of 9 mg/kg; type: functional; summary of the method: as §2
Mus musculus [11] = test: Tested for antiinflammatory activity on mouse type II collagen arthritis as Paw swelling* of all animals in each group on day 44 at intraperitoneal dose of 12 mg/kg; type: functional; summary of the method: as §2
Mus musculus [12] = test: Incidence of disease(mouse type II collagen arthritis) was scored as the percentage of animals within each experimental group that exhibited joint or limb inflammation on day 30 at intraperitoneal of dose 15 mg/kg; type: functional; summary of the method: as §3
Mus musculus [13] = test: Incidence of disease(mouse type II collagen arthritis) was scored as the percentage of animals within each experimental group that exhibited joint or limb inflammation on day 44 at intraperitoneal of dose 15 mg/kg; type: functional; summary of the method: as §3
Mus musculus [14] = test: Incidence of disease(mouse type II collagen arthritis) was scored as the percentage of animals within each experimental group that exhibited joint or limb inflammation on day 44 at intraperitoneal of dose 9 mg/kg; type: functional; summary of the method: as §3
Mus musculus [15] = test: Incidence of disease(mouse type II collagen arthritis) was scored as the percentage of animals within each experimental group that exhibited joint or limb inflammation on day 30 at intraperitoneal of dose 12 mg/kg; type: functional; summary of the method: as §3
Mus musculus [16] = test: Tested for antiinflammatory activity on mouse type II collagen arthritis as Paw swelling* of all animals in each group on day 37 at intraperitoneal dose of 15 mg/kg; type: functional; summary of the method: as §2
Mus musculus [17] = test: Incidence of disease(mouse type II collagen arthritis) was scored as the percentage of animals within each experimental group that exhibited joint or limb inflammation on day 23 at intraperitoneal dose of 9 mg/kg; type: functional; summary of the method: as §3
Mus musculus [18] = test: Tested for antiinflammatory activity on mouse type II collagen arthritis as Paw swelling* of all animals in each group on day 37 at intraperitoneal dose of 9 mg/kg; type: functional; summary of the method: as §2
Mus musculus [19] = test: Tested for antiinflammatory activity on mouse type II collagen arthritis as Paw swelling* of all animals in each group on day 44 at intraperitoneal dose of 9 mg/kg; type: functional; summary of the method: as §2
Mus musculus [20] = test: Tested for antiinflammatory activity on mouse type II collagen arthritis as Paw swelling* of all animals in each group on day 23 at intraperitoneal dose of 15 mg/kg; type: functional; summary of the method: as §2
Mus musculus [21] = test: Tested for antiinflammatory activity on mouse type II collagen arthritis as Paw swelling* of all animals in each group on day 30 at intraperitoneal dose of 15 mg/kg; type: functional; summary of the method: as §2
Mus musculus [22] = test: Incidence of disease(mouse type II collagen arthritis) was scored as the percentage of animals within each experimental group that exhibited joint or limb inflammation on day 23 at intraperitoneal dose of 12 mg/kg; type: functional; summary of the method: as §3
Mus musculus [23] = test: Tested for antiinflammatory activity on mouse type II collagen arthritis as Paw swelling* of all animals in each group on day 44 at intraperitoneal dose of 15 mg/kg; type: functional; summary of the method: as §2
Mus musculus [24] = test: Tested for antiinflammatory activity on mouse type II collagen arthritis as Paw swelling* of all animals in each group on day 23 at intraperitoneal dose of 9 mg/kg; type: functional; summary of the method: as §2
Mus musculus [25] = test: Incidence of disease(mouse type II collagen arthritis) was scored as the percentage of animals within each experimental group that exhibited joint or limb inflammation on day 30 at intraperitoneal of dose 9 mg/kg; type: functional; summary of the method: as §3
Mus musculus [26] = test: Incidence of disease(mouse type II collagen arthritis) was scored as the percentage of animals within each experimental group that exhibited joint or limb inflammation on day 44 at intraperitoneal of dose 12 mg/kg; type: functional; summary of the method: as §3
Mus musculus [27] = test: Incidence of disease(mouse type II collagen arthritis) was scored as the percentage of animals within each experimental group that exhibited joint or limb inflammation on day 37 at intraperitoneal of dose 9 mg/kg; type: functional; summary of the method: as §3
L1210 = test: Concentration required to inhibit the growth of L1210 cells; type: functional, cell-based; conditions: Mus musculus
Mus musculus [28] = test: Incidence of disease(mouse type II collagen arthritis) was scored as the percentage of animals within each experimental group that exhibited joint or limb inflammation on day 37 at intraperitoneal of dose 15 mg/kg; type: functional; summary of the method: as §3
Mus musculus [29] = test: Incidence of disease(mouse type II collagen arthritis) was scored as the percentage of animals within each experimental group that exhibited joint or limb inflammation on day 23 at intraperitoneal dose of 15 mg/kg; type: functional; summary of the method: as §3
Mus musculus [30] = test: Incidence of disease(mouse type II collagen arthritis) was scored as the percentage of animals within each experimental group that exhibited joint or limb inflammation on day 37 at intraperitoneal of dose 12 mg/kg; type: functional; summary of the method: as §3

SMILES: Nc1nc(N)c2nc(CCc3ccc(C(=O)NC(CCC(=O)O)C(=O)O)nc3)cnc2n1 (centres undefined)
Animals (Mus musculus [1]): 0%
Paw swelling (Mus musculus [2]): Three animals died
Animals (Mus musculus [3]): 0%
Animals (Mus musculus [4]): Three animals died
Paw swelling (Mus musculus [5]): 2.07 mm
Paw swelling (Mus musculus [6]): 2.14 mm
Paw swelling (Mus musculus [7]): 2.11 mm
Animals (Mus musculus [8]): 0%

IC50 (L1210): 3.7 nM
SMILES: Nc1nc(N)c2nc(CCc3ccc(C(=O)N[C@@H](CCC(=O)O)C(=O)O)cc3)cnc2n1
IC50 [9]: 98 nM
Paw swelling (Mus musculus [10]): 2.32 mm
Paw swelling (Mus musculus [11]): 2.33 mm
Animals (Mus musculus [12]): 38%
Animals (Mus musculus [13]): 38%
Animals (Mus musculus [14]): 50%
Animals (Mus musculus [15]): 50%
Paw swelling (Mus musculus [16]): 2.29 mm
Animals (Mus musculus [17]): 25%
Paw swelling (Mus musculus [18]): 2.28 mm
Paw swelling (Mus musculus [19]): 2.32 mm
Paw swelling (Mus musculus [20]): 2.2 mm
Paw swelling (Mus musculus [5]): 2.31 mm
Paw swelling (Mus musculus [21]): 2.31 mm
Animals (Mus musculus [22]): 12%
Paw swelling (Mus musculus [23]): 2.3 mm
Paw swelling (Mus musculus [24]): 2.19 mm
Animals (Mus musculus [25]): 38%
Paw swelling (Mus musculus [6]): 2.21 mm
Animals (Mus musculus [26]): 62%
Animals (Mus musculus [27]): 38%
Paw swelling (Mus musculus [7]): 2.36 mm
Animals (Mus musculus [28]): 50%
Animals (Mus musculus [29]): 0%
Animals (Mus musculus [30]): 50%
